Results of several laboratories.
Lines come from different studies, so protocols differ.
Target: Serine/threonine-protein kinase pim-1 (PIM1, Homo sapiens, UniProt P11309)

| SMILES | read-out | action | method | concentration | endpoint | value |
| --- | --- | --- | --- | --- | --- | --- |
| C=CC(=O)N1CCC([C@@H]2CCNc3c(C(N)=O)c(-c4ccc(Oc5ccccc5)cc4)nn32)CC1 | enzyme activity | inhibitor |  | 1 µM | inhibition | 6% |
| CCCCC(=O)Nc1ccc(-c2ccc3ncn(CCC)c(=O)c3c2)cn1 | binding |  | competition with immobilised ligand | 0.5 µM | remaining binding | 100% |
| CC(C)S(=O)(=O)c1ccc2nccc(Nc3ccc4sc(C5CCCC5)nc4c3)c2c1 | enzyme activity | inhibitor |  | 1 µM | activity vs control | 101% |
| C[C@H]1CC[C@H](n2c3cnccc3c3cnc(Nc4ccc5c(n4)CCN(C(=O)CO)C5)nc32)CC1 | cell-free assay |  |  | 1 µM | remaining signal | 59% |
| C1=C/COCc2cc(ccc2OCCN2CCCC2)Nc2nccc(n2)-c2cccc(c2)COC/1 | binding |  |  | 0.1 µM | remaining binding | 100% |
| CC(=O)ON=C1C=CC(=C(C#N)c2ccccc2)C=C1 | enzyme activity | inhibitor | ADP detection | 20 µM | activity vs control | 102% |
| N#Cc1ccc(NC(=O)Nc2ccccc2)cc1 | cell-free assay |  | competition with immobilised ligand | 25 µM | remaining binding | 87% |
| CC#CC(=O)N1CCC[C@H]1c1nc(-c2ccc(C(=O)Nc3ccccn3)cc2)c2c(N)nccn12 | enzyme activity | inhibitor |  | 1 µM | inhibition | 0% |
| C#Cc1cnc(Nc2ccnc(CO)c2)nc1Nc1ccccc1S(C)(=O)=NC#N (centres unmarked) | cell-free assay |  |  | 1 µM | remaining signal | 87% |
| CN1CCN(C(=O)c2ccc(NC(=O)Nc3ccc(N(C)c4ccnc(Nc5ccc(CS(C)(=O)=O)cc5)n4)cc3)cc2)CC1 | binding |  |  | 1 µM | remaining binding | 100% |
| COc1ccc2oc(-c3ccc4nc(N)oc4c3)c/c(=N\c3ccccc3NC(=O)CCN)c2c1 | binding |  |  | 1 µM | remaining binding | 119% |
